Active and inactive are the calls of the source.
Legend:
Format in all cases: functional, organism-based
Rattus norvegicus [1] = test: Antiarthritic activity in Wistar rat type-2 collagen-induced arthritis model assessed as reduction in mechanical allodynia at 1 mg/kg, ig via gavage administered 10 consecutive days starting from day 20 post type-2 collagen injection
How it was run: (§1)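 CIA in male 7-week-old Wistar rats: chicken CII (2 mg/mL in 0.1 M acetic acid) emulsified 1:1 in BCG-containing adjuvant, two intradermal 0.3 mL injections 7 d apart; controls received 0.05 M acetic acid. Gavage from day 20 for 10 d. Scoring, plethysmometry (mean of both hind paws) and von Frey threshold at baseline, pre-dosing and alternate days; n = 10.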

Rattus norvegicus [2] = test: Antiarthritic activity in Wistar rat type-2 collagen-induced arthritis model assessed as reduction in serum IL-1beta level at 1 mg/kg, ig via gavage administered 10 consecutive days starting from day 20 post type-2 collagen injection by ELISA method
How it was run: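 After 10 d gavage in Wistar CIA rats, trunk blood taken at sacrifice; serum stored at −70 °C. IL-1β and TNF-α measured by commercial ELISA kits per manufacturer. One-way ANOVA with Student–Newman–Keuls test; n = 10/group.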

Rattus norvegicus [3] = test: Antiarthritic activity in Wistar rat type-2 collagen-induced arthritis model assessed as reduction in hind paw volume at 1 mg/kg, ig via gavage administered 10 consecutive days starting from day 20 post type-2 collagen injection by plethysmometer; how it was run: as §1
Rattus norvegicus [4] = test: Antiarthritic activity in Wistar rat type-2 collagen-induced arthritis model assessed as reduction in bone degradation at 1 mg/kg, ig via gavage administered 10 consecutive days starting from day 20 post type-2 collagen injection by X-ray method
Rattus norvegicus [5] = test: Antiarthritic activity in Wistar rat type-2 collagen-induced arthritis model assessed as reduction in cartilage space narrowing at 1 mg/kg, ig via gavage administered 10 consecutive days starting from day 20 post type-2 collagen injection by X-ray method
Rattus norvegicus [6] = test: Antiarthritic activity in Wistar rat type-2 collagen-induced arthritis model assessed as reduction in bone erosion at 1 mg/kg, ig via gavage administered 10 consecutive days starting from day 20 post type-2 collagen injection by X-ray method
Rattus norvegicus [7] = test: Antiarthritic activity in Wistar rat type-2 collagen-induced arthritis model assessed as reduction in arthritis index score at 1 mg/kg, ig via gavage administered 10 consecutive days starting from day 20 post type-2 collagen injection; how it was run: as §1
Rattus norvegicus [8] = test: Antiarthritic activity in Wistar rat type-2 collagen-induced arthritis model assessed as reduction in serum anti-type-2 collagen IgG level at 1 mg/kg, ig via gavage administered 10 consecutive days starting from day 20 post type-2 collagen injection by ELISA method
How it was run: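 Serum from Wistar CIA rats collected after completing 10 d gavage dosing (from day 20 post first CII injection) and assayed for anti-CII IgG using a rat anti-CII antibody ELISA kit. One-way ANOVA with Student–Newman–Keuls test; n = 10/group.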

Measured: Activity

CN(Cc1cnc2nc(N)nc(N)c2n1)c1ccc(C(=O)N[C@@H](CCC(=O)O)C(=O)O)cc1
active: all assays above

From ChEMBL document CHEMBL4041468, “Effects of Koumine on Adjuvant- and Collagen-Induced Arthritis in Rats” (J Nat Prod, 2016)
